Laboratory results published in ChEMBL document CHEMBL1123757, “Selective thromboxane synthetase inhibitors and antihypertensive agents. New derivatives of 4-hydrazino-5H-pyridazino[4,5-b]indole, 4-hydrazinopyridazino[4,5-a]indole, and related compounds” (J Med Chem, 1987).
Values belong to the compound of their own block, whether it stands above or below them.

Assays:
[1] = system: Rattus norvegicus; assay: Antihypertensive activity in spontaneously hypertensive rats (SHR) measured by percentage fall in arterial pressure (AP) at 25 mg/kg administered perorally at 3 h; format: functional, Artery; settings: route oral
Method in brief: (§1)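 Oral dosing at 2.5 mL/kg to unanesthetized male and female Okamoto-strain SHR (8 weeks old, 300–350 g, systolic pressure ≥190 mmHg, heart rate 400–650 beats/min), five per dose. Vehicle was normal saline or saline with 0.2% (carboxymethyl)cellulose and 1.0% Tween 80. AP measured on the tail by mechanical transduction at set times; expressed as percentage fall from control.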

[2] = system: Rattus norvegicus; assay: Antihypertensive activity in spontaneously hypertensive rats (SHR) measured by percentage fall in arterial pressure (AP) at 25 mg/kg administered perorally at 5 h; format: functional, Artery; settings: route oral; method in brief: as §1
[3] = system: Rattus norvegicus; assay: Antihypertensive activity in spontaneously hypertensive rats (SHR) measured by percentage fall in arterial pressure (AP) at 5 mg/kg administered intraperitoneally at 1 h; format: functional, Artery; settings: route intraperitoneal
Method in brief: (§2)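 Unanesthetized Okamoto-strain SHR, male and female, 8 weeks old, 300–350 g, systolic pressure ≥190 mmHg, heart rate 400–650 beats/min; five animals per dose. Given ip at 2.5 mL/kg, dissolved or suspended in normal saline or saline with 0.2% (carboxymethyl)cellulose and 1.0% Tween 80. Tail AP and CR recorded by mechanical transduction at set times; reported as percentage fall from control.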

[4] = system: Rattus norvegicus; assay: Antihypertensive activity in spontaneously hypertensive rats (SHR) measured by percentage fall in arterial pressure (AP) at 5 mg/kg administered intraperitoneally at 24 h; format: functional, Artery; settings: route intraperitoneal; method in brief: as §2
[5] = system: Rattus norvegicus; assay: Antihypertensive activity in spontaneously hypertensive rats (SHR) measured by percentage fall in arterial pressure (AP) at 5 mg/kg administered intraperitoneally at 5 h; format: functional, Artery; settings: route intraperitoneal; method in brief: as §2
[6] = system: Rattus norvegicus; assay: Antihypertensive activity in spontaneously hypertensive rats (SHR) measured by percentage fall in arterial pressure (AP) at 25 mg/kg administered intraperitoneally at 5 h; format: functional, Artery; settings: route intraperitoneal; method in brief: as §2
[7] = system: Rattus norvegicus; assay: Antihypertensive activity in spontaneously hypertensive rats (SHR) measured by percentage fall in arterial pressure (AP) at 25 mg/kg administered perorally at 1 h; format: functional, Artery; settings: route oral; method in brief: as §1
[8] = system: Rattus norvegicus; assay: Antihypertensive activity in spontaneously hypertensive rats (SHR) measured by percentage fall in cardiac rhythm (CR) at 1 mg/kg administered intraperitoneally at 3 h; format: functional, Heart; settings: route intraperitoneal; method in brief: as §2
[9] = system: Rattus norvegicus; assay: Antihypertensive activity in spontaneously hypertensive rats (SHR) measured by percentage fall in cardiac rhythm (CR) at 1 mg/kg administered intraperitoneally at 5 h; format: functional, Heart; settings: route intraperitoneal; method in brief: as §2
[10] = system: Rattus norvegicus; assay: Antihypertensive activity in spontaneously hypertensive rats (SHR) measured by percentage fall in cardiac rhythm (CR) at 25 mg/kg administered intraperitoneally at 1 h; format: functional, Heart; settings: route intraperitoneal; method in brief: as §2
[11] = system: Rattus norvegicus; assay: Antihypertensive activity in spontaneously hypertensive rats (SHR) measured by percentage fall in cardiac rhythm (CR) at 25 mg/kg administered perorally at 3 h; format: functional, Heart; settings: route oral
Method in brief: (§3)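 Conscious SHR (Okamoto strain), 8 weeks old, male and female, 300–350 g, systolic BP ≥190 mmHg, CR 400–650 beats/min. Given ip or po at 2.5 mL/kg in normal saline or saline with 0.2% (carboxymethyl)cellulose and 1.0% Tween 80. Tail AP and CR recorded by mechanical transduction at 1, 3, 5 and 24 h, five animals per dose. Effect expressed as % fall versus control.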

[12] = system: Rattus norvegicus; assay: Antihypertensive activity in spontaneously hypertensive rats (SHR) measured by percentage fall in cardiac rhythm (CR) at 25 mg/kg administered perorally at 5 h; format: functional, Heart; settings: route oral; method in brief: as §3
[13] = system: Rattus norvegicus; assay: Antihypertensive activity in spontaneously hypertensive rats (SHR) measured by percentage fall in cardiac rhythm (CR) at 5 mg/kg administered intraperitoneally at 1 h; format: functional, Heart; settings: route intraperitoneal; method in brief: as §3
[14] = system: Rattus norvegicus; assay: Antihypertensive activity in spontaneously hypertensive rats (SHR) measured by percentage fall in cardiac rhythm (CR) at 5 mg/kg administered intraperitoneally at 24 h; format: functional, Heart; settings: route intraperitoneal; method in brief: as §3
[15] = system: Rattus norvegicus; assay: Antihypertensive activity in spontaneously hypertensive rats (SHR) measured by percentage fall in cardiac rhythm (CR) at 5 mg/kg administered intraperitoneally at 3 h; format: functional, Heart; settings: route intraperitoneal; method in brief: as §3
[16] = system: Rattus norvegicus; assay: Antihypertensive activity in spontaneously hypertensive rats (SHR) measured by percentage fall in cardiac rhythm (CR) at 5 mg/kg administered intraperitoneally at 5 h; format: functional, Heart; settings: route intraperitoneal; method in brief: as §3
[17] = system: Rattus norvegicus; assay: Antihypertensive activity in spontaneously hypertensive rats (SHR) measured by percentage fall in cardiac rhythm (CR) at 1 mg/kg administered intraperitoneally at 1 h; format: functional, Heart; settings: route intraperitoneal; method in brief: as §2
[18] = system: Rattus norvegicus; assay: Antihypertensive activity in spontaneously hypertensive rats (SHR) measured by percentage fall in cardiac rhythm (CR) at 25 mg/kg administered intraperitoneally at 24 h; format: functional, Heart; settings: route intraperitoneal; method in brief: as §2
[19] = system: Rattus norvegicus; assay: Antihypertensive activity in spontaneously hypertensive rats (SHR) measured by percentage fall in cardiac rhythm (CR) at 25 mg/kg administered intraperitoneally at 3 h; format: functional, Heart; settings: route intraperitoneal; method in brief: as §2
[20] = system: Rattus norvegicus; assay: Antihypertensive activity in spontaneously hypertensive rats (SHR) measured by percentage fall in cardiac rhythm (CR) at 25 mg/kg administered intraperitoneally at 5 h; format: functional, Heart; settings: route intraperitoneal; method in brief: as §3
[21] = system: Rattus norvegicus; assay: Antihypertensive activity in spontaneously hypertensive rats (SHR) measured by percentage fall in cardiac rhythm (CR) at 25 mg/kg administered perorally at 1 h; format: functional, Heart; settings: route oral; method in brief: as §3
[22] = system: Rattus norvegicus; assay: Antihypertensive activity in spontaneously hypertensive rats (SHR) measured by percentage fall in arterial pressure (AP) at 1 mg/kg administered intraperitoneally at 3 h; format: functional, Artery; settings: route intraperitoneal; method in brief: as §2
[23] = system: Rattus norvegicus; assay: Antihypertensive activity in spontaneously hypertensive rats (SHR) measured by percentage fall in arterial pressure (AP) at 25 mg/kg administered intraperitoneally at 1 h; format: functional, Artery; settings: route intraperitoneal; method in brief: as §2
[24] = system: Rattus norvegicus; assay: Antihypertensive activity in spontaneously hypertensive rats (SHR) measured by percentage fall in arterial pressure (AP) at 25 mg/kg administered intraperitoneally at 24 h; format: functional, Artery; settings: route intraperitoneal; method in brief: as §2
[25] = system: Rattus norvegicus; assay: Antihypertensive activity in spontaneously hypertensive rats (SHR) measured by percentage fall in arterial pressure (AP) at 25 mg/kg administered intraperitoneally at 3 h; format: functional, Artery; settings: route intraperitoneal; method in brief: as §2
[26] = system: Rattus norvegicus; assay: Antihypertensive activity in spontaneously hypertensive rats (SHR) measured by percentage fall in arterial pressure (AP) at 5 mg/kg administered intraperitoneally at 3 h; format: functional, Artery; settings: route intraperitoneal; method in brief: as §2
[27] = system: Cavia porcellus; assay: Effect on thromboxane synthetase activity on ex vivo platelet aggregation induced by PGE-2 at 50 mg/kg expressed as percent increase; format: functional
Method in brief: (§4)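 Fasted male or female guinea pigs (250–300 g, five per group) dosed orally in normal saline or saline with 0.2% (carboxymethyl)cellulose/1.0% Tween 80; controls given vehicle. Under ether, cardiac blood collected into 3.8% citrate. PRP adjusted to […] and aggregation induced by ADP (second wave) or AA, read by absorbance aggregometry. PGE2 and TXB2 measured by RIA.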

[28] = system: Cavia porcellus; assay: Effect on thromboxane synthetase activity on ex vivo platelet aggregation induced by PGE-2 at 100 mg/kg expressed as percent increase; format: functional; method in brief: as §4
[29] = Effect on thromboxane synthetase activity on in vitro platelet aggregation induced by AA at 10e -5 M expressed as percent increase in PGE-2; format: functional, Homo sapiens
Method in brief: (§5)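 Human citrated PRP adjusted to 200 000 […], compound at 10^-5 M final in saline/10% ethylene glycol, incubated at 37 °C. Aggregation induced with arachidonic acid 0.6 mM and read by Born absorbance aggregometry. PGE2 and TXB2 in the aggregated samples measured by radioimmunoassay. n = 5.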

[30] = Effect on PGI-2 release from rat aortic tissue at a final concentration of 10e -4 for an incubation time of 10 minutes; format: functional
Method in brief: (§6)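 Female Wistar rats (200–220 g) received heparin 200 IU/kg ip and were killed 10 min later. Aortic pieces of about 25 mm² were washed in ice-cold oxygenated Krebs–Henseleit buffer, then incubated in 1 mL buffer at 37 °C. Compound at 10^-4 M final was added 10 min before tissue transfer. PGI2 release was read as antiaggregatory activity of the incubate on ADP (2×10^-6 M)-induced human PRP aggregation and by 6-keto-PGF1α RIA. n = 4.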

[31] = Effect on PGI-2 release from rat aortic tissue at a final concentration of 10e -4 for an incubation time of 25 minutes; format: functional; method in brief: as §6
[32] = Effect on PGI-2 release from rat aortic tissue at a final concentration of 10e -4 for an incubation time of 30 minutes; format: functional; method in brief: as §6
[33] = Effect on PGI-2 release from rat aortic tissue at a final concentration of 10e -4 for an incubation time of 35 minutes; format: functional; method in brief: as §6
[34] = biological target: T1, Thromboxane-A synthase (Homo sapiens) (UniProt P24557); assay: Effect on thromboxane synthetase activity on ex vivo platelet aggregation induced by TXB2 at 100 mg/kg expressed as percent increase; format: functional, organism-based; design: dose 100 mg/kg; settings: Cavia porcellus; method in brief: as §4
T1 sequence (whole entry): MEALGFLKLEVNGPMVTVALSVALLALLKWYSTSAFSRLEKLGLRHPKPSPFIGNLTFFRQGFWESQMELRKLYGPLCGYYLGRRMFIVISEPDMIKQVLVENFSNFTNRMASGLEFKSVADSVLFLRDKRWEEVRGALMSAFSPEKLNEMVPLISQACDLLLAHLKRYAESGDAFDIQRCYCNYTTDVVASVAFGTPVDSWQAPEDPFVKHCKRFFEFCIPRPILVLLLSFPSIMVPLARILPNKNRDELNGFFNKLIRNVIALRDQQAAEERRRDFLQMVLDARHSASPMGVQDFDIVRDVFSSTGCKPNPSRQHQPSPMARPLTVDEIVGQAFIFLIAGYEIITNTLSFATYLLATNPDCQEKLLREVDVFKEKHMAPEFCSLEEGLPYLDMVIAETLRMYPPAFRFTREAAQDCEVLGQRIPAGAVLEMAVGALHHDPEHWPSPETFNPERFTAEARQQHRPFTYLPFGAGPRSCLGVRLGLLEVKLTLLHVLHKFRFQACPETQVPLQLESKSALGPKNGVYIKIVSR

[35] = biological target: T1, Thromboxane-A synthase (Homo sapiens); assay: Effect on thromboxane synthetase activity on ex vivo platelet aggregation induced by TXB2 at 50 mg/kg expressed as percent increase; format: functional, organism-based; design: dose 50 mg/kg; settings: Cavia porcellus; method in brief: as §4
[36] = biological target: T1, Thromboxane-A synthase (Homo sapiens); assay: Effect on thromboxane synthetase activity on in vitro platelet aggregation induced by AA at 10e -5 M expressed as percent […] in TXB2; format: functional; method in brief: as §5

SMILES: Br.Br.NNc1[nH]ncc2c3cc(O)ccc3nc1-2
- Decrease in AP [1]: 27%
- Decrease in AP [2]: 8%
- Decrease in AP [3]: 27%
- Decrease in AP [4]: 6%
- Decrease in AP [5]: 10%
- Decrease in AP [6]: 63%
- Decrease in AP [7]: 29%
- Decrease in CR [8]: 13%
- Decrease in CR [9]: 19%
- Decrease in CR [10]: 19%
- Decrease in CR [11]: 24%
- Decrease in CR [12]: 8%
- Decrease in CR [13]: 64%
- Decrease in CR [14]: 28%
- Decrease in CR [15]: 30%
- Decrease in CR [16]: 24%
- Decrease in CR [17]: 22%
- Decrease in CR [18]: 18%
- Decrease in CR [19]: 16%
- Decrease in CR [20]: 44%
- Decrease in CR [21]: 17%
- Decrease in AP [22]: -6%
- Decrease in AP [23]: 70%
- Decrease in AP [24]: 28%
- Decrease in AP [25]: 67%
- Decrease in AP [26]: 16%

- inhibition [34]: 100%
- inhibition [35]: 100%
- inhibition [36]: 100%
SMILES: CC(=O)Oc1ccccc1C(=O)O [ASPIRIN]
- Increase [27]: 0%
- Increase [28]: 0%
- Increase [29]: 0%
- Inhibition [30]: 80%
- Inhibition [31]: 80%
- Inhibition [32]: 80%
- Inhibition [33]: 80%
